Assay results from ChEMBL document CHEMBL1148278 (J Med Chem, 2004).

Experiments:
[1] = biological target: NAD-dependent histone deacetylase SIR2 (Saccharomyces cerevisiae S288c) (UniProt P06700); assay: Sirtuin 2 inhibitory activity and was reported as minimum growth-stimulating concentration in Saccharomyces cerevisiae
Summary of the method: (§1)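 Telomeric-silencing growth assay in S. cerevisiae UCC2210 (adh4::URA3-TEL VII-L), ca. 13 500 cells/well, in synthetic complete medium lacking uracil. Compound at 150 μM to 73 nM final, DMSO ≤2%, 30 °C for about 40–48 h. OD660 read, initial background subtracted. MGC is the concentration giving 10% of the reference maximal growth. Triplicate, ±1 SD.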

[2] = biological target: Saccharomyces cerevisiae; assay: Toxicity against Saccharomyces cerevisiae assessed as growth inhibition in complete medium
[3] = biological target: NAD-dependent histone deacetylase SIR2 (Saccharomyces cerevisiae S288c) (UniProt P06700); assay: In vitro inhibition of sirtuin 2 was evaluated using yeast whole cell lysates at 75 uM; values are per cent of control
[4] = biological target: NAD-dependent histone deacetylase SIR2 (Saccharomyces cerevisiae S288c) (UniProt P06700); assay: Selectivity index was reported as the ratio of the MGC to IC50 value
[5] = biological target: NAD-dependent histone deacetylase SIR2 (Saccharomyces cerevisiae S288c) (UniProt P06700); assay: Tested for Sir2 inhibitory activity and was reported as minimum growth-stimulating concentration in Saccharomyces cerevisiae; summary of the method: as §1
[6] = Half-life period was determined; assay type: ADME
Summary of the method: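 Hydrolysis followed by HPLC at 280 nm. 100 μM compound, made from 30 mM DMSO stock, in complete medium lacking uracil (pH 4.2-4.3, unadjusted). Half-life derived from the pseudo-first-order hydrolysis rate constant.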

[7] = biological target: NAD-dependent histone deacetylase SIR2 (Saccharomyces cerevisiae S288c) (UniProt P06700); assay: Tested for Sirtuin 2 inhibitory activity and was reported as minimum growth-stimulating concentration in Saccharomyces cerevisiae
Summary of the method: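 Cell-based telomeric silencing read-out in yeast strain UCC2210 (Mata ppr1 adh4::URA3-TEL VII-L), about 13 500 cells per well, grown in synthetic complete medium lacking uracil. Compounds tested at 150 µM to 73 nM, with at most 2% DMSO. Incubation at 30 °C for about 40–48 h. Growth read as OD660 minus initial background. MGC is the concentration giving 10% of reference maximal growth. Triplicate, ±1 SD.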

Sequence of NAD-dependent histone deacetylase SIR2 (Saccharomyces cerevisiae S288c) (P06700 whole entry): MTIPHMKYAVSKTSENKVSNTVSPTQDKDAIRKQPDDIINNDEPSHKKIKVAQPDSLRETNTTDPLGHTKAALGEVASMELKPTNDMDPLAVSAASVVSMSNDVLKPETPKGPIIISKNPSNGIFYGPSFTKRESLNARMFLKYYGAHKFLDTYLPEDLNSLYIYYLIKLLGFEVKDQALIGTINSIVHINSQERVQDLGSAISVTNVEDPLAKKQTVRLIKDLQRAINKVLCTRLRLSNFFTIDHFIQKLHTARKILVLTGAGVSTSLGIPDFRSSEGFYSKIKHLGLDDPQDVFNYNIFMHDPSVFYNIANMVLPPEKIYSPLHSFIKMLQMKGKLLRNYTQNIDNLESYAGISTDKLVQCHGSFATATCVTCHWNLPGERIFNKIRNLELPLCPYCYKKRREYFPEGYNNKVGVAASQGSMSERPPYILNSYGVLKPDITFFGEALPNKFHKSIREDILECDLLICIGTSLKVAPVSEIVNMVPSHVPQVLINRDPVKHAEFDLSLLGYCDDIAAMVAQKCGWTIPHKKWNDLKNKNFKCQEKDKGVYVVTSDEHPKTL

OCCCc1c(O)ccc2ccccc12
MGC [1]: > 150 µM | IC50 [2]: ≥ 150 µM | residual activity [3]: 88%

O=C1CCc2c(c(OCc3ccccc3)cc3ccccc23)O1
MGC [1]: 0.97 µM | SI [4]: 29 | IC50 [2]: 27 µM | residual activity [3]: 17%

CCN(CC)C(=O)CCc1c(O)ccc2ccccc12
MGC [1]: > 150 µM | IC50 [2]: 125 µM | residual activity [3]: 88%

O=C(COc1cccc2ccccc12)ON1C(=O)CCC1=O
MGC [1]: > 150 µM | IC50 [2]: ≥ 150 µM

O=C1CCc2c(cc(O)c3ccccc23)O1
MGC [1]: 11 µM

O=C1CCc2c(c3oc(=O)ccc3c3ccccc23)O1
MGC [5]: 5.1 µM | SI [4]: > 29 | IC50 [2]: ≥ 150 µM | residual activity [3]: 83%

O=C1CCc2c(ccc3ccccc23)N1
T1/2 [6]: No hydrolysis obsd | MGC [1]: > 150 µM | IC50 [2]: ≥ 150 µM | residual activity [3]: 92%

COC(=O)CCc1c(O)ccc2ccccc12
MGC [1]: 5.2 µM | residual activity [3]: 75%

O=C1CCc2ccc3c(O)cccc3c2O1
MGC [1]: 21 µM | SI [4]: > 7 | IC50 [2]: ≥ 150 µM

CCOC(=O)C1Cc2c(ccc3ccccc23)OC1=O (configuration not stated)
MGC [1]: > 150 µM | IC50 [2]: ≥ 150 µM | residual activity [3]: 66%

O=C1CCc2c(ccc3ccc4c(c23)CCC(=O)O4)O1
MGC [1]: > 150 µM | IC50 [2]: ≥ 150 µM

O=C1OC(=O)c2cccc3cccc1c23
MGC [1]: > 150 µM | residual activity [3]: 94%

C=CCC1Cc2c(ccc3ccccc23)OC1=O (configuration not stated)
MGC [1]: > 150 µM | residual activity [3]: 86%

COc1cc2c(c3ccccc13)CCC(=O)O2
MGC [1]: 1.8 µM | SI [4]: 24 | IC50 [2]: 44 µM

O=C1CCCc2c1ccc1ccccc21
MGC [1]: > 150 µM | IC50 [2]: 81 µM

O=C1CCCc2c(ccc3ccccc23)O1
half-life [6]: 2970 min | MGC [1]: > 150 µM | IC50 [2]: 12 µM | residual activity [3]: 82%

O=C1CCc2c(c(O)cc3ccccc23)O1
MGC [1]: 0.69 µM | SI [4]: 161 | IC50 [2]: 111 µM

CNC(=O)CCc1c(O)ccc2ccccc12
MGC [1]: 5.8 µM | SI [4]: > 26 | IC50 [2]: ≥ 150 µM

O=C(O)CCc1c(O)ccc2ccccc12
MGC [1]: > 150 µM | IC50 [2]: ≥ 150 µM | residual activity [3]: 87%

O=C1CCc2c(ccc3c4c(ccc23)OC(=O)CC4)O1
MGC [1]: > 150 µM | residual activity [3]: 87%

O=C1Cc2ccccc2O1
MGC [1]: 24 µM | SI [4]: > 6 | IC50 [2]: ≥ 150 µM | residual activity [3]: 89%

O=c1ccc2c(ccc3ccccc32)o1
half-life [6]: > 6000 min | MGC [1]: > 150 µM | IC50 [2]: 86 µM | residual activity [3]: 73%

O=C1CC(c2ccccc2)c2c(ccc3ccccc23)O1 (configuration not stated)
MGC [1]: > 150 µM | residual activity [3]: 90%

O=C1CCc2c(ccc3cc(O)ccc23)O1
MGC [1]: 38 µM | SI [4]: > 39 | IC50 [2]: ≥ 150 µM | residual activity [3]: 85%

O=C1CCc2c(ccc3ccccc23)S1
half-life [6]: 780 min | MGC [1]: > 150 µM | IC50 [2]: 25 µM

COc1ccc2ccc3c(c2c1)CCC(=O)O3
MGC [1]: > 150 µM

O=C1CCc2ccc3ccccc3c2O1
half-life [6]: 414 min | MGC [1]: 2.4 µM | SI [4]: 27 | IC50 [2]: 65 µM | residual activity [3]: 87%

CC1Cc2c(ccc3ccccc23)OC1=O (configuration not stated)
MGC [1]: 5.4 µM | SI [4]: 10 | IC50 [2]: 52 µM | residual activity [3]: 94%

COc1cccc2c3c(ccc12)OC(=O)CC3
MGC [1]: 5.5 µM

O=C1CCc2ccccc2O1
MGC [1]: 0.85 µM | residual activity [3]: 15%

O=C1CCc2cc3ccccc3cc2O1
MGC [1]: 15 µM | SI [4]: 10 | IC50 [2]: ≥ 150 µM | residual activity [3]: 85%

O=C1CCc2c(c3c(c4ccccc24)CCC(=O)O3)O1
MGC [1]: 4.9 µM | SI [4]: 18 | IC50 [2]: 89 µM | residual activity [3]: 80%

COc1ccc2c3c(ccc2c1)OC(=O)CC3
MGC [1]: 13.8 µM | SI [4]: 5 | IC50 [2]: 73 µM | residual activity [3]: 84%

O=c1ccc2ccccc2o1
MGC [5]: > 150 µM | residual activity [3]: 74%

O=C1CCc2c(ccc3ccc(O)cc23)O1
MGC [1]: 48 µM | SI [4]: 3 | IC50 [2]: 134 µM

O=C1Cc2c(ccc3ccccc23)O1
half-life [6]: 732 min | MGC [1]: > 150 µM | IC50 [2]: 59 µM

NC(=O)CCc1c(O)ccc2ccccc12
MGC [1]: 0.79 µM | SI [4]: 158 | IC50 [2]: 125 µM | residual activity [3]: 80%

COc1cc2ccccc2c2c1OC(=O)CC2
MGC [1]: 1.5 µM | SI [4]: 85 | IC50 [2]: 128 µM

O=C1CCc2c(ccc3ccccc23)O1 [SPLITOMICIN]
half-life [6]: 450 min | MGC [7]: 0.49 µM | residual activity [3]: 66%

CC(C)CC1Cc2c(ccc3ccccc23)OC1=O (configuration not stated)
MGC [1]: > 150 µM

O=C1CCc2c(ccc3c(O)cccc23)O1
MGC [1]: 16 µM | SI [4]: > 107 | IC50 [2]: ≥ 150 µM

CC(C)(C)OC(=O)NCCOCCOc1cc2ccccc2c2c1OC(=O)CC2
MGC [1]: 6.4 µM | SI [4]: 13 | IC50 [2]: 86 µM
